Tests used:
Type in all cases: functional, cell-based
A101D = assay: Antiproliferative activity against human A101D cells after 10 days; settings: 240 h
Procedure, shortened: (§1)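 Tested as part of a 240-line cancer cell panel (Eurofins Oncopanel); all lines were mycoplasma-negative and STR-verified. Cells were exposed to a compound concentration series in 2D culture for 10 days. The highest concentration was 10 μM or 25 μM, depending on the inhibitor. Antiproliferative IC50 was derived from the mean of three biological replicates.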

A204 = assay: Antiproliferative activity against human A204 cells after 10 days; settings: A204, 240 h; procedure, shortened: as §1
A498 = assay: Antiproliferative activity against human A498 cells after 10 days; settings: A498, 240 h; procedure, shortened: as §1
AGS = assay: Antiproliferative activity against human AGS cells after 10 days; settings: 240 h; procedure, shortened: as §1
BV-173 = assay: Antiproliferative activity against human BV-173 cells after 10 days; settings: BV-173, 240 h; procedure, shortened: as §1
CAKI-1 = assay: Antiproliferative activity against human CAKI-1 cells after 10 days; settings: CAKI-1, 240 h; procedure, shortened: as §1
CAPAN-1 = assay: Antiproliferative activity against human CAPAN-1 cells after 10 days; settings: CAPAN-1, 240 h; procedure, shortened: as §1
CFPAC-1 = assay: Antiproliferative activity against human CFPAC-1 cells after 10 days; settings: CFPAC-1, 240 h; procedure, shortened: as §1
D283 Med = assay: Antiproliferative activity against human D283 Med cells after 10 days; settings: 240 h
Procedure, shortened: (§2)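 10-day 2D proliferation screen of a broad cancer cell panel (about 240 lines, Eurofins Oncopanel). All lines were mycoplasma negative and STR verified. Compounds were dosed up to a top concentration of 10 μM or 25 μM, depending on the inhibitor. Anti-proliferative IC50 values are the average of three biological replicates.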

Daudi = assay: Antiproliferative activity against human Daudi cells after 10 days; settings: 240 h; procedure, shortened: as §2
DLD-1 = assay: Antiproliferative activity against human DLD-1 cells after 10 days; settings: DLD-1, 240 h; procedure, shortened: as §2
EB-3 = assay: Antiproliferative activity against human EB-3 cells after 10 days; settings: EB-3, 240 h; procedure, shortened: as §2
HCT-8 = assay: Antiproliferative activity against human HCT-8 cells after 10 days; settings: HCT-8, 240 h; procedure, shortened: as §2
HEC-1-A = assay: Antiproliferative activity against human HEC-1-A cells after 10 days; settings: 240 h; procedure, shortened: as §2
Hs-578T = assay: Antiproliferative activity against human Hs 578T cells after 10 days; settings: 240 h; procedure, shortened: as §2
Hs 695T = assay: Antiproliferative activity against human Hs 695T cells after 10 days; settings: 240 h; procedure, shortened: as §2
HT-1376 = assay: Antiproliferative activity against human HT-1376 cells after 10 days; settings: HT-1376, 240 h; procedure, shortened: as §2
JEG-3 = assay: Antiproliferative activity against human JEG-3 cells after 10 days; settings: JEG-3, 240 h
Procedure, shortened: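 Cell lines run in the Eurofins Oncopanel broad cancer panel, all mycoplasma-negative and STR-verified. Cells were exposed to a compound concentration series in a 10-day proliferation assay, and an anti-proliferative IC50 was derived. Values are the mean of three biological replicates.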

KLE = assay: Antiproliferative activity against human KLE cells after 10 days; settings: 240 h
Procedure, shortened: (§3)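 Broad cancer cell line panel (Eurofins Oncopanel, about 240 lines; mycoplasma negative, STR verified) grown in 2D culture and exposed to compound in a 10-day proliferation assay. The top concentration was 10 μM for the SMYD2 inhibitor series and 25 μM for the SMYD3 inhibitor. The proliferative IC50 is taken from concentration-response data, each value the mean of three biological replicates.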

LS-1034 = assay: Antiproliferative activity against human LS1034 cells after 10 days; settings: LS-1034, 240 h; procedure, shortened: as §3
Malme-3M = assay: Antiproliferative activity against human Malme-3M cells after 10 days; settings: 240 h; procedure, shortened: as §3
MDA-MB-231 = assay: Antiproliferative activity against human MDA-MB-231 cells after 10 days; settings: MDA-MB-231, 240 h; procedure, shortened: as §3
MES-SA = assay: Antiproliferative activity against human MES-SA cells after 10 days; settings: 240 h; procedure, shortened: as §3
MOLT-16 = assay: Antiproliferative activity against human MOLT-16 cells after 10 days; settings: MOLT-16, 240 h; procedure, shortened: as §3
[1] = Antiproliferative activity against human MT-3 cells after 10 days; settings: MT-3, 240 h; procedure, shortened: as §3
MV4-11 = assay: Antiproliferative activity against human MV4-11 cells after 10 days; settings: MV4-11, 240 h; procedure, shortened: as §3
NALM-6 = assay: Antiproliferative activity against human NALM-6 cells after 10 days; settings: NALM-6, 240 h; procedure, shortened: as §3
NCI-H596 = assay: Antiproliferative activity against human NCI-H596 cells after 10 days; settings: NCI-H596, 240 h; procedure, shortened: as §3
NCI-H661 = assay: Antiproliferative activity against human NCI-H661 cells after 10 days; settings: NCI-H661, 240 h; procedure, shortened: as §3
NCI-H747 = assay: Antiproliferative activity against human NCI-H747 cells after 10 days; settings: NCI-H747, 240 h; procedure, shortened: as §3
OE19 = assay: Antiproliferative activity against human OE19 cells after 10 days; settings: OE19, 240 h; procedure, shortened: as §3
[2] = Antiproliferative activity against human OE21 cells after 10 days; settings: OE21, 240 h; procedure, shortened: as §3
PC-3 = assay: Antiproliferative activity against human PC-3 cells after 10 days; settings: PC-3, 240 h; procedure, shortened: as §3
Raji = assay: Antiproliferative activity against human Raji cells after 10 days; settings: 240 h
[3] = Antiproliferative activity against human RKOE6 cells after 10 days; settings: RKOE6, 240 h
Procedure, shortened: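 Tested in the Eurofins Oncopanel of about 240 cancer cell lines, all mycoplasma-negative and STR-verified. Cells were exposed to compound for 10 days in 2D culture, and a proliferative IC50 was derived from the concentration series. The highest concentration tested was 10 μM in the SMYD2 inhibitor screen and 25 μM in the SMYD3 inhibitor screen. Values are means of three biological replicates.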

RPMI-7951 = assay: Antiproliferative activity against human RPMI-7951 cells after 10 days; settings: RPMI-7951, 240 h
SAOS-2 = assay: Antiproliferative activity against human SAOS-2 cells after 10 days; settings: SAOS-2, 240 h
SCC-9 = assay: Antiproliferative activity against human SCC-9 cells after 10 days; settings: SCC-9, 240 h
SK-LMS-1 = assay: Antiproliferative activity against human SK-LMS-1 cells after 10 days; settings: SK-LMS-1, 240 h
SK-MEL3 = assay: Antiproliferative activity against human SK-MEL3 cells after 10 days; settings: SK-MEL3, 240 h
SK-MES-1 = assay: Antiproliferative activity against human SK-MES-1 cells after 10 days; settings: SK-MES-1, 240 h
SK-N-DZ = assay: Antiproliferative activity against human SK-N-DZ cells after 10 days; settings: 240 h
SK-OV-3 = assay: Antiproliferative activity against human SK-OV-3 cells after 10 days; settings: SK-OV-3, 240 h
SW1353 = assay: Antiproliferative activity against human SW1353 cells after 10 days; settings: SW1353, 240 h
SW-403 = assay: Antiproliferative activity against human SW403 cells after 10 days; settings: SW-403, 240 h
T-24 = assay: Antiproliferative activity against human T24 cells after 10 days; settings: T-24, 240 h
Y79 = assay: Antiproliferative activity against human Y79 cells after 10 days; settings: Y79, 240 h

## Cc1cn(CCN2CCN(c3ccccc3-c3cc(C#N)cc(C(=O)NCCCN4CCCC4)c3)CC2)c2ccccc12
A101D
  IC50: 1230 nM
A204
  IC50: 1350 nM
A498
  IC50: 2010 nM
AGS
  IC50: 1270 nM
BV-173
  IC50: 1330 nM
CAKI-1
  IC50: 2790 nM
CAPAN-1
  IC50: 5090 nM
CFPAC-1
  IC50: 1480 nM
D283 Med
  IC50: 2510 nM
Daudi
  IC50: 857 nM
DLD-1
  IC50: 3400 nM
EB-3
  IC50: 329 nM
HCT-8
  IC50: 2520 nM
HEC-1-A
  IC50: 1050 nM
Hs-578T
  IC50: 6140 nM
Hs 695T
  IC50: 6650 nM
HT-1376
  IC50: 2350 nM
JEG-3
  IC50: 1500 nM
KLE
  IC50: 3210 nM
LS-1034
  IC50: 2900 nM
Malme-3M
  IC50: 2400 nM
MDA-MB-231
  IC50: 1070 nM
MES-SA
  IC50: 2300 nM
MOLT-16
  IC50: 1110 nM
[1]
  IC50: 1240 nM
MV4-11
  IC50: 1010 nM
NALM-6
  IC50: 1140 nM
NCI-H596
  IC50: 2950 nM
NCI-H661
  IC50: 3390 nM
NCI-H747
  IC50: 2320 nM
OE19
  IC50: 2520 nM
[2]
  IC50: 1060 nM
PC-3
  IC50: 2770 nM
Raji
  IC50: 1590 nM
[3]
  IC50: 1070 nM
RPMI-7951
  IC50: 2050 nM
SAOS-2
  IC50: 3030 nM
SCC-9
  IC50: 1180 nM
SK-LMS-1
  IC50: 2410 nM
SK-MEL3
  IC50: 1390 nM
SK-MES-1
  IC50: 1180 nM
SK-N-DZ
  IC50: 3760 nM
SK-OV-3
  IC50: 2950 nM
SW1353
  IC50: 2980 nM
SW-403
  IC50: 3120 nM
T-24
  IC50: 2940 nM
Y79
  IC50: 3530 nM

## O=C(NC1CN(Cc2cnn(Cc3ccccc3)c2)C1)c1cn(C2CC2)nn1
A101D
  IC50: > 10000 nM
A204
  IC50: > 10000 nM
A498
  IC50: > 10000 nM
AGS
  IC50: > 10000 nM
BV-173
  IC50: > 10000 nM
CAKI-1
  IC50: > 10000 nM
CAPAN-1
  IC50: > 10000 nM
CFPAC-1
  IC50: > 10000 nM
D283 Med
  IC50: > 10000 nM
Daudi
  IC50: > 10000 nM
DLD-1
  IC50: > 10000 nM
EB-3
  IC50: > 10000 nM
HCT-8
  IC50: > 10000 nM
HEC-1-A
  IC50: > 10000 nM
Hs-578T
  IC50: > 10000 nM
Hs 695T
  IC50: > 10000 nM
HT-1376
  IC50: > 10000 nM
JEG-3
  IC50: > 10000 nM
KLE
  IC50: > 10000 nM
LS-1034
  IC50: > 10000 nM
Malme-3M
  IC50: > 10000 nM
MDA-MB-231
  IC50: > 10000 nM
MES-SA
  IC50: > 10000 nM
MOLT-16
  IC50: > 10000 nM
[1]
  IC50: > 10000 nM
MV4-11
  IC50: > 10000 nM
NALM-6
  IC50: > 10000 nM
NCI-H596
  IC50: > 10000 nM
NCI-H661
  IC50: > 10000 nM
NCI-H747
  IC50: > 10000 nM
OE19
  IC50: > 10000 nM
[2]
  IC50: 3400 nM
PC-3
  IC50: > 10000 nM
Raji
  IC50: > 10000 nM
[3]
  IC50: > 10000 nM
RPMI-7951
  IC50: > 10000 nM
SAOS-2
  IC50: > 10000 nM
SCC-9
  IC50: > 10000 nM
SK-LMS-1
  IC50: > 10000 nM
SK-MEL3
  IC50: > 10000 nM
SK-MES-1
  IC50: > 10000 nM
SK-N-DZ
  IC50: > 10000 nM
SK-OV-3
  IC50: > 10000 nM
SW1353
  IC50: > 10000 nM
SW-403
  IC50: > 10000 nM
T-24
  IC50: > 10000 nM
Y79
  IC50: > 10000 nM
